As a reminder, the IC50 is the point on the concentration scale where inhibition reaches its midpoint. The half-life is the time in which the quantity being followed falls by half. Low readings indicate fast loss, high ones slow loss. The term Papp denotes a coefficient for how fast a substance crosses the barrier.

A short description of data set [1]: Antiplatelet aggregation activity against adenosine diphosphate-induced human platelet rich plasma assessed as inhibition of platelet aggregation by turbidimetric method. The data set is classed as functional. In a few lines:
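Human PRP, prepared by two-step centrifugation and adjusted to 330 000 platelets/μL with PPP. Compound was preincubated 5 min at 37 °C in 0.5% DMSO, then 20 μM ADP was added. OD626 was read kinetically for 15 min at 37 °C with mixing between reads.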

For data set [2], the system named is Platelet. The experiment in a line: Relative potency, ratio of IC50 for drug to IC50 for AZD-6140 for platelet aggregation in human platelet rich plasma. The data set is classed as functional.
A short description of data set [3]: Clearance in Sprague-Dawley rat at 2 mg/kg, iv and 5 mg/kg, po. The data set is classed as ADME, organism-based. As to conditions: in vivo. In a few lines: (§1)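 Rats received 2 mg/kg iv infusion or 5 mg/kg po, in 50% PEG400/40% PBS/10% ethanol.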
Data set [4] is described as follows: Volume of distribution at steady state in Sprague-Dawley rat at 2 mg/kg, iv and 5 mg/kg, po. The data set is classed as ADME, organism-based. As to conditions: in vivo, read-out: Vdss. In a few lines: as §1
Data set [5] is described as follows: Half life in Sprague-Dawley rat at 2 mg/kg, iv and 5 mg/kg, po. The data set is classed as ADME, organism-based. The following applies: in vivo. In short, it runs like this: as §1
Data set [6] is filed under the species Rattus norvegicus. As to conditions: in vivo, po, 5 mg/kg.
The nature of data set [7]: Apparent permeability across human Caco-2 cells. The data set is classed as ADME, cell-based. (In general: Caco-2 monolayers are a common model of the intestinal barrier.)
A short description of data set [8]: Solubility of the compound. The data set is classed as physicochemical.
Data set [9] can be described thus: Chemical stability of the compound. The data set is classed as physicochemical.
Data set [10] can be described thus: Antiplatelet aggregation activity against adenosine diphosphate-induced human platelet rich plasma assessed as inhibition of platelet aggregation by chronolog PRP aggregometry assay. As to conditions: read-out: IC50(app).
The species named for data set [11] is Rattus norvegicus. Briefly: Antithrombotic activity in rat venous thrombus model assessed as inhibition of injury-induced thrombosis. The data set is classed as functional, organism-based. In a few lines:
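Rats given test compound orally; thrombosis induced by vascular injury with ferric chloride; thrombus formation was scored as the read-out.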

The species named for data set [12] is Rattus norvegicus. Briefly: Toxicity in rat assessed as adverse effects. As to conditions: in vivo. The data set is classed as organism-based.
For data set [13], the species on record is Canis familiaris. Briefly: Toxicity in dog assessed as adverse effects. The data set is classed as organism-based, Canis lupus familiaris. As to conditions: in vivo.

In the case of `CCCCCOC(=O)N1CCN(C(=O)[C@H](CCC(=O)O)NC(=O)c2cc(OCCOC)cc(-c3ccccc3)n2)CC1`, the IC50 in data set [1] (Homo sapiens, Platelet, Plasma) turned out to be 4.3 µM. Further, the “Ratio IC50” value in [2] is on record as 3.2. For the same compound, the clearance in data set [3] was 2.76 L/h/kg. Further, the Vd in data set [4] is 2.3 L/kg. In data set [5], this compound gave a half-life of 36 min. Moreover, the F in [6] was 183%.
For `CCCCOC(=O)N1CCN(C(=O)[C@H](CCC(=O)O)NC(=O)c2cc(OCCOC)cc(-c3ccccc3)n2)CC1`, the IC50 in data set [1] (Homo sapiens, Platelet, Plasma) amounted to 4.5 µM. In addition, the “Ratio IC50” value in data set [2] was 2.9. In addition, the Papp in data set [7] was determined as 11 nm/s.
Take `CCCCCOC(=O)N1CCN(C(=O)[C@H](CCC(=O)O)NC(=O)c2cc(N3CCC(COC)CC3)cc(-c3ccccc3)n2)CC1`: the IC50 in data set [1] (platelet) is 3.9 µM; in data set [10], 1.8 µM. Moreover, the solubility result in data set [8] is “Soluble”. For the same compound, in data set [9], the Stability entry is reported as “Stable”. The inhibition result in [11] was “Dose-dependent effect”. Besides, the Activity result in data set [12] and in data set [13] was “Non-toxic” each time.

Source of the values: ChEMBL document CHEMBL1157562, “Piperazinyl glutamate pyridines as potent orally bioavailable P2Y12 antagonists for inhibition of platelet aggregation” (J Med Chem, 2010).
